This passage reports MIC, IC50 and CTE results from ChEMBL document CHEMBL1129531, “2-substituted piperazines as constrained amino acids. Application to the synthesis of potent, non carboxylic acid inhibitors of farnesyltransferase” (J Med Chem, 1996).

For orientation: MIC means the lowest concentration found to suppress growth. Lower therefore signals a more susceptible organism. As usually defined, the IC50 is the concentration that gives 50% inhibition. A lower IC50 goes with higher potency.

SMILES strings stand for the structures. Values after ≈ are worked out from the molar mass of the structure shown.

Assay [1] is described as follows: Inhibition of anchorage-independent growth of ras-transformed cells in soft agar. The format is functional. The method in brief:
(§1)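 RAT1 cells transformed with v-ras or v-raf were grown in soft agar with compound. MIC is the minimum concentration reducing the size and number of colonies relative to vehicle-treated control. A v-mos-transformed cell line served as control, tested up to 2.5 µM.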

Assay [2] concerns the target Protein farnesyltransferase (Rattus norvegicus, UniProt Q02293+Q04631). Briefly: Inhibition of post-traslational processing of Ras protein in RAT1 cell line. The format is functional, cell-based. The method in brief:
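RAT1 cells transformed with viral Ha-ras were incubated with compound for 24 h, then lysed. Ras was immunoprecipitated and resolved by denaturing gel electrophoresis to detect inhibition of post-translational processing (farnesylation). IC50 derived.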

The nature of assay [3]: Inhibition of anchorage-independent growth of raf-transformed cells in soft agar. The format is functional. The method in brief: as §1
Assay [4] concerns the target Geranylgeranyl transferase type I (Bos taurus, UniProt P29702+Q5EAD5). Put plainly: Inhibition of bovine Geranylgeranyl transferase type I. Format: protein-complex assay. The method in brief:
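Type-I GGTase from bovine source. IC50 reported ±SEM with the number of determinations given.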

Another assay concerns Rat1. Put plainly: Highest nontoxic concentration in RAT1 cells. The format is functional. The essentials:
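Cultured RAT1 cells; viability assessed by viable staining with MTT. Value is the highest nontoxic concentration, i.e. the concentration compatible with ≥90% cell survival.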

The target of assay [5] is Protein farnesyltransferase (Homo sapiens, UniProt P49354+P49356). Briefly: Inhibition of [3H]FPP incorporation into Ha-Ras by Farnesyltransferase. The format is protein-complex assay. The method in brief:
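Recombinant human Ha-Ras protein as acceptor, with [³H]FPP as farnesyl donor. Read-out is FTase-catalyzed radiolabel incorporation into Ha-Ras. IC50 is the concentration giving 50% inhibition, reported ±SEM with the number of determinations given.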

Assay [6] in a line: Inhibition of human Geranylgeranyl transferase type I. The essentials: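 Recombinant human GGTase I. IC50 reported ±SEM with the number of determinations given.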

Consider `CCCC[C@H]1CN(C(=O)c2cccc3ccccc23)CCN1C[C@@H](N)CS`, for which the figures for the MIC in assay [1] and in assay [3] were 10 µM (≈ 3.86 µg/mL) and > 10 µM, respectively. The IC50 in assay [2] came out at 0.5 µM; in assay [4], 0.16 µM; in assay [5], 0.001 µM. The compound also gave a CTE with Rat1 of 10 µM.
`CCCC[C@H]1CN(C(=O)c2ccccc2)CCN1C[C@@H](N)CS` returned an IC50 in assay [5] of 0.024 µM.
On to `COCC[C@H]1CN(C(=O)c2cccc3ccccc23)CCN1C[C@@H](N)CS`, for which the MIC in assay [1] was 10 µM (≈ 3.88 µg/mL); in assay [3] it was > 50 µM. Also, the figures for the IC50 in assay [2], in assay [4] and in assay [5] were 0.5 µM, 10 µM and 0.003 µM, respectively. Besides, the CTE in the assay with Rat1 was >100 µM.
In the case of `CCCC[C@H]1CN(C(=O)c2cccc(C)c2C)CCN1C[C@@H](N)CS`, the IC50 in assay [4] is 0.36 µM; in assay [5], 0.005 µM.
The matching figures for `Cc1cccc(C(=O)N2CCN(C[C@@H](N)CS)CC2)c1C`: 2.8 µM and 0.16 µM.
As to `N[C@@H](CS)CN1CCN(C(=O)c2cccc3ccccc23)C[C@@H]1CCOC1CC1`, the MIC in assay [1] is 2.5 µM (≈ 1.03 µg/mL). For the same compound, the IC50 worked out at 0.5 µM in assay [2], 3.9 µM in assay [6] and 0.001 µM in assay [5]. The CTE with Rat1 was 25 µM.
`CC[C@H]1CN(C(=O)c2cccc(C)c2C)CCN1C[C@@H](N)CS` yielded an IC50 in assay [5] of 0.068 µM.
